Reference: ChEMBL document CHEMBL5712922, “Synergistic effects of type I PRMT and PARP inhibitors against non-small cell lung cancer cells” (Clin Epigenetics, 2021)
Active and inactive are the calls of the source. The calls are words filed in the database; no cut-off is given here.

How the values were obtained:
[1] = tested on: A549; assay: Antiproliferative against human A549 cells assessed as reduction in cell viability at 16.5 uM for 24 hrs relative to control; format: functional
Outline: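 A549 cells exposed to MS023 for 24 h in dose–response; viability read by flow cytometry with Viacount dye reagent distinguishing viable, pre-apoptotic and dead cells.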

[2] = tested on: HCC4006; assay: Antiproliferative against human HCC4006 cells expressing MTAP clone 2 assessed as […] treated for 7 days with replenishment of medium for every 48 hrs by MTT assay (reference value: 0.24 uM); format: functional, cell-based
Outline: (§1)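 Parental, empty-vector (pLoc) or MTAP-re-expressing lentiviral clone cells (blasticidin 3 µg/ml selected) seeded day 0; MS023 (0.2–2 μM final) and/or BMN-673 (0.3–50 nM final) or DMSO added after 16 h, replenished with medium every 48 h. Day 7: MTT reagent 3 h at 37 °C, solvent, absorbance 590 nm; triplicates; percent death = 1 − (treated/DMSO).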

[3] = tested on: A549; assay: Antiproliferative against human A549 cells expressing MTAP clone 1 assessed as […] treated for 7 days with replenishment of medium for every 48 hrs by MTT assay (reference value: 4.4 uM); format: functional, cell-based; outline: as §1
[4] = tested on: A549; assay: Induction of DNA damage in human A549 cells at 2 uM for 7 days by gamma-H2AX analysis; format: functional, cell-based; conditions: time 7.0 day
Outline: (§2)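 A549 cells grown on coverslips under MTT treatment conditions (inhibitors replenished every 48 h) for 7 days with MS023 (0.2–2 µM) and/or BMN-673 (50 nM); fixed in 4% paraformaldehyde, Triton-permeabilized, stained with anti-γ-H2AX (1:1000, 16 h, 4 °C) and Alexa488 secondary, DAPI counterstain. ≥200 cells imaged; fraction with >5 foci reported; unpaired t tests.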

[5] = tested on: HCC4006; assay: Antiproliferative against human HCC4006 cells expressing MTAP clone 1 assessed as […] treated for 7 days with replenishment of medium for every 48 hrs by MTT assay (reference value: 0.24 uM); format: functional, cell-based; outline: as §1
[6] = tested on: SK-LU-1; assay: Antiproliferative against human SK-LU-1 cells expressing MTAP clone 2 assessed as […] treated for 7 days with replenishment of medium for every 48 hrs by MTT assay (reference value: 16.3 uM); format: functional, cell-based
[7] = tested on: A549; assay: Antiproliferative against human A549 cells expressing MTAP clone 2 assessed as […] treated for 7 days with replenishment of medium for every 48 hrs by MTT assay (reference value: 4.4 uM); format: functional, cell-based
[8] = tested on: SK-LU-1; assay: Antiproliferative against human SK-LU-1 cells expressing MTAP clone 1 assessed as […] treated for 7 days with replenishment of medium for every 48 hrs by MTT assay (reference value: 16.3 uM); format: functional, cell-based
[9] = tested on: A549; assay: Induction of DNA damage in human A549 cells assessed as increase in stained cells at 2 uM for 7 days by gamma-H2AX analysis (reference value: 3.9%); format: functional; conditions: time 7 day; outline: as §2
[10] = tested on: A549; assay: Induction of DNA damage in human A549 cells assessed as increase in stained cells at 0.2 uM for 7 days by gamma-H2AX analysis (reference value: 3.9%); format: functional; conditions: time 7 day; outline: as §2
[11] = tested on: A549; assay: Synergistic antiproliferative activity against human A549 cells pretreated with MS023 for 24 hrs followed by compound addition at 10 uM measured after for 24 hrs relative to control; format: functional
Outline: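 A549 seeded 20K/well; next day 16.5 μM MS023 or DMSO for 24 h, then 181 epigenetic library drugs at 10 μM for 24 h. Viability by Viacount flow cytometry after trypsinization; heat-killed well as total death control. Synergy Index = (monotherapy viability × MS023 viability effect)/combination viability; also synergy percentage (1 − 1/SI)×100.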

[12] = tested on: A549; assay: Antiproliferative against human A549 cells assessed as viable cells pretreated with MS023 for 24 hrs followed by compound addition at 10 uM measured after for 24 hrs relative to control; conditions: A549, 24 h, read-out: Activity
[13] = tested on: PEO1; assay: Antiproliferative activity against BRCA2 deficient human PEO1 cells at 3.75 to 60 nM in presence of MS023; format: functional, cell-based; conditions: dose 3.75-60 nM
Outline: (§3)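 PEO1 and PEO4 ovarian cells seeded 3,000/well; treated one day after plating with MS023 and/or BMN-673 or DMSO vehicle, medium with inhibitors replenished every 48 h. Six days after first treatment, nuclei stained with Hoechst 33342 (10 µg/ml final, 30 min) and counted by plate imaging; counts normalized to DMSO wells. Combination effect expressed as Bliss score.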

[14] = tested on: A549; assay: Induction of DNA damage in human A549 cells at 50 nM in presence of MS023 for 7 days by gamma-H2AX analysis; format: functional, cell-based; conditions: time 7.0 day; outline: as §2
[15] = tested on: PEO1; assay: Antiproliferative activity against BRCA2 deficient human PEO1 cells at 3.75 to 60 nM; format: functional, cell-based; conditions: dose 3.75-60 nM; outline: as §3
[16] = tested on: A549; assay: Induction of DNA damage in human A549 cells assessed as increase in stained cells at 50 nM for 7 days in presence of MS023 by gamma-H2AX analysis (reference value: 3.9%); format: functional; conditions: time 7 day; outline: as §2
[17] = tested on: PEO1; assay: Antiproliferative activity against BRCA2 deficient human PEO1 cells assessed as bliss energy score at 3.75 to 60 nM in presence of MS023; format: functional; conditions: dose 3.75-60 nM; outline: as §3
[18] = tested on: A549; assay: Induction of DNA damage in human A549 cells at 50 nM for 7 days by gamma-H2AX analysis; format: functional, cell-based; conditions: time 7.0 day; outline: as §2
[19] = Antiproliferative activity against human PEO4 cells expressing BRCA2 mutant assessed as bliss energy score at 3.75 to 60 nM in presence of MS023; format: functional; conditions: dose 3.75-60 nM; outline: as §3
[20] = tested on: A549; assay: Induction of cell death in human A549 cells assessed as bliss energy score at 0.3 nM in presence of EPZ 15666 by viacount reagent based analysis; format: functional
[21] = tested on: A549; assay: Antiproliferative against human A549 cells expressing MTAP clone 1 assessed as […] treated at 25 to 50 nM for 7 days in presence of MS023 with replenishment of medium for every 48 hrs by MTT assay relative to control; format: functional; parameters: scale not given: the % may be the effect or the level left; conditions: dose 25-50 nM, time 7 day
[22] = tested on: PEO4; assay: Antiproliferative activity against human PEO4 cells expressing BRCA2 mutant at 3.75 to 60 nM; format: functional, cell-based; conditions: dose 3.75-60 nM; outline: as §3
[23] = tested on: A549; assay: Antiproliferative against human A549 cells assessed as killed cells at 0.3 nM treated for 7 days in presence of MS023 with replenishment of medium for every 48 hrs by MTT assay relative to control; conditions: time 7 day
[24] = tested on: A549; assay: Induction of cell death in human A549 cells at 0.3 nM in presence of 2 uM MS023 by viacount reagent based analysis; format: functional
[25] = tested on: A549; assay: Induction of DNA damage in human A549 cells assessed as increase in stained cells at 50 nM for 7 days by gamma-H2AX analysis (reference value: 3.9%); format: functional; conditions: time 7 day; outline: as §2
[26] = tested on: A549; assay: Induction of cell death in human A549 cells assessed as bliss energy score at 0.3 nM in presence of GSK 591 by viacount reagent based analysis; format: functional
[27] = tested on: PEO4; assay: Antiproliferative activity against human PEO4 cells expressing BRCA2 mutant at 3.75 to 60 nM in presence of MS023; format: functional, cell-based; conditions: dose 3.75-60 nM; outline: as §3
[28] = tested on: A549; assay: Antiproliferative against human A549 cells expressing MTAP clone 2 assessed as […] treated at 25 to 50 nM for 7 days in presence of MS023 with replenishment of medium for every 48 hrs by MTT assay relative to control; format: functional; parameters: scale not given: the % may be the effect or the level left; conditions: dose 25-50 nM, time 7 day
[29] = tested on: A549; assay: Induction of DNA damage in human A549 cells assessed as increase in stained cells at 1 nM for 7 days by gamma-H2AX analysis (reference value: 3.9%); format: functional; conditions: time 7 day

CC(C)Oc1ccc(-c2c[nH]cc2CN(C)CCN)cc1
Activity [1]: 23% | IC50 [2]: 0.56 µM | IC50 [3]: 5.1 µM | Activity [4]: Active | IC50 [5]: 0.47 µM | IC50 [6]: 41 µM | IC50 [7]: 13.4 µM | IC50 [8]: 36.7 µM | Activity [9]: 27.6% | Activity [10]: 19.6%

CN(C)CC(=O)Nc1ccc2[nH]c(=O)c3ccccc3c2c1.Cl [PJ34]
Activity [11]: 21% | viability at 10 µM [12]: 54.2%

COC1CCN(C(=O)c2cc(Cc3n[nH]c(=O)c4ccccc34)ccc2F)CC1 [AZD2461]
Activity [11]: 67% | viability at 10 µM [12]: 54.2%

O=C(c1cc(Cc2n[nH]c(=O)c3ccccc23)ccc1F)N1CCN(C(=O)C2CC2)CC1 [OLAPARIB]
Activity [11]: 48% | viability at 10 µM [12]: 54.2%

C[C@]1(c2nc3c(C(N)=O)cccc3[nH]2)CCCN1 [VELIPARIB]
Activity [11]: 98% | viability at 10 µM [12]: 54.2%

NC(=O)c1ccc(I)c([N+](=O)[O-])c1 [INIPARIB]
Activity [11]: 15% | viability at 10 µM [12]: 54.2%

CNCc1ccc(-c2[nH]c3cc(F)cc4c3c2CCNC4=O)cc1 [RUCAPARIB]
Activity [11]: 24% | viability at 10 µM [12]: 54.2%

Cc1sc2c(c1C)C(c1ccc(Cl)cc1)=N[C@@H](CC(=O)Nc1ccc(O)cc1)c1nnc(C)n1-2 [BIRABRESIB]
viability at 10 µM [12]: 54.2%

O=C(O)CCNc1cc(N2CCc3ccccc3CC2)nc(-c2ccccn2)n1
viability at 10 µM [12]: 54.2%

Nc1ncn([C@H]2C[C@H](O)[C@@H](CO)O2)c(=O)n1 [DECITABINE]
viability at 10 µM [12]: 54.2%

CN1CCN(c2cccc(Nc3nc4c(-c5ccc(S(C)(=O)=O)cc5)cccn4n3)c2)CC1
viability at 10 µM [12]: 54.2%

Cc1csc(-c2nnc(Nc3ccc(Oc4ncccc4-c4ccnc(N)n4)cc3)c3ccccc23)c1 [AMG-900]
viability at 10 µM [12]: 54.2%

CCc1cccc(CC)c1NC(=O)N1Cc2[nH]nc(NC(=O)c3ccc(N4CCN(C)CC4)cc3)c2C1 [PHA-680632]
viability at 10 µM [12]: 54.2%

Cc1cc(Nc2cc(CN3CCOCC3)c3nc(C)c(Cc4ccc(Cl)cc4F)n3n2)n[nH]1 [GANDOTINIB]
viability at 10 µM [12]: 54.2%

N#Cc1ccc(-c2csc(NN=C3CCCC3)n2)cc1
viability at 10 µM [12]: 54.2%

NC1=NC(=O)/C(=C\c2ccc(O)cc2)S1
viability at 10 µM [12]: 54.2%

Cc1sc2c(c1C)C(c1ccc(Cl)cc1)=N[C@@H](CC(N)=O)c1nnc(C)n1-2
viability at 10 µM [12]: 54.2%

Cc1ccc(S(=O)(=O)O)cc1.NC(=O)c1cccc2cn(-c3ccc([C@@H]4CCCNC4)cc3)nc12
Activity [11]: 11% | viability at 10 µM [12]: 54.2%

Cn1ncnc1[C@H]1c2n[nH]c(=O)c3cc(F)cc(c23)N[C@@H]1c1ccc(F)cc1 [TALAZOPARIB]
Activity [13]: Active | Activity [14]: Active | Activity [15]: Active | Activity [16]: 69.5% | Activity [17]: 17.98 | Activity [18]: Active | Activity [19]: 21.64 | Activity [20]: 13.506 | Activity [21]: 50% | Activity [22]: inactive | Activity [23]: >80% | Activity [24]: Active | Activity [25]: 40.4% | Activity [26]: 19.892 | Activity [27]: Active | Activity [28]: 50% | Activity [29]: 24.8%

O=C(O)c1ccc(CN2CCC(CN[C@@H]3C[C@H]3c3ccccc3)CC2)cc1
viability at 10 µM [12]: 54.2%

CCCCCCCCCCCCCCCc1cccc(O)c1C(=O)O [ANACARDIC ACID]
viability at 10 µM [12]: 54.2%

CN(CC[C@H](N)CC(=O)N[C@H]1C=C[C@H](n2ccc(N)nc2=O)O[C@@H]1C(=O)O)C(=N)N
viability at 10 µM [12]: 54.2%

Cc1sc2c(c1C)C(c1ccc(Cl)cc1)=N[C@@H](CC(=O)OC(C)(C)C)c1nnc(C)n1-2
viability at 10 µM [12]: 54.2%

COc1ccc(C(=O)C2CCN(CC(=O)N(Cc3nc4c(c(=O)[nH]3)COCC4)CC3CC3)CC2)cc1
viability at 10 µM [12]: 54.2%

Fc1cc(-c2cccc3ncc(-c4cnn(C5CCNCC5)c4)nc23)cc(F)c1CN1CCOCC1
viability at 10 µM [12]: 54.2%

Nc1ccn([C@@H]2O[C@H](CO)[C@@H](O)[C@@H]2O)c(=O)n1 [CYTARABINE]
viability at 10 µM [12]: 54.2%

CC(C)N(C[C@H]1O[C@@H](n2cnc3c(N)ncnc32)[C@H](O)[C@@H]1O)[C@H]1C[C@@H](CCc2nc3cc(C(C)(C)C)ccc3[nH]2)C1 [PINOMETOSTAT]
viability at 10 µM [12]: 54.2%
